The nature of series [1]: Thiol reactivity using recombinant human full length 13C-labeled La antigen (100 to 324 residues) expressed in Escherichia coli BL21(DE3) by ALARM NMR.
Series [2] concerns the target T1, Cathepsin K (Homo sapiens, UniProt P43235).
T1 sequence (P43235 whole entry): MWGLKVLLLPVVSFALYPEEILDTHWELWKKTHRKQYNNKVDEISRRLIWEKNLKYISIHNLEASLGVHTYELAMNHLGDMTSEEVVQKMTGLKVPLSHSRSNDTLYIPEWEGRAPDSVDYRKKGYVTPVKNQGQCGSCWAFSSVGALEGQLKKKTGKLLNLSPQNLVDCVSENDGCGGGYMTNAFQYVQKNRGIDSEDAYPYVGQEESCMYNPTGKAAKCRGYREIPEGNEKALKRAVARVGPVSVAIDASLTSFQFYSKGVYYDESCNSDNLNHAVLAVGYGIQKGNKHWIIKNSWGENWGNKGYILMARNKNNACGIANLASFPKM
The series can be described thus: Inhibition of human procathepsin K expressed in Escherichia coli using Z-Gly-Pro-Arg-AMC as substrate by kinetic fluorescence assay. Put shortly: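 Cathepsin K at 3 nM, activated from E. coli-expressed recombinant human procathepsin K. Substrate 10 µM Z-Gly-Pro-Arg-AMC in MES/EDTA/Brij 35/L-cysteine buffer, pH 6.0, room temperature. Ki obtained via Cheng-Prusoff from IC50. Mean of 2–4 curves.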

The species named for series [3] is Homo sapiens. The series can be described thus: Selectivity ratio of Ki for recombinant human cathepsin S expressed in Escherichia coli to Ki for human erythrocytes calpain-1. Put shortly: (§1)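 Ki ratios from kinetic fluorescence assays. Cathepsins B (0.25 nM), L (1 nM), K (3 nM) and S (0.5 nM) in MES buffer at pH 6.0. All at room temperature; Ki by Cheng-Prusoff.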

Series [4] in a line: Inhibition of human liver cathepsin L using Z-Phe-Arg-AMC as substrate by kinetic fluorescence assay.
A short description of series [5]: Selectivity ratio of Ki for human liver cathepsin L to Ki for human erythrocytes calpain-1.
Series [6] concerns the target T2, Pro-cathepsin H (Homo sapiens) (UniProt P09668).
T2 sequence (whole entry): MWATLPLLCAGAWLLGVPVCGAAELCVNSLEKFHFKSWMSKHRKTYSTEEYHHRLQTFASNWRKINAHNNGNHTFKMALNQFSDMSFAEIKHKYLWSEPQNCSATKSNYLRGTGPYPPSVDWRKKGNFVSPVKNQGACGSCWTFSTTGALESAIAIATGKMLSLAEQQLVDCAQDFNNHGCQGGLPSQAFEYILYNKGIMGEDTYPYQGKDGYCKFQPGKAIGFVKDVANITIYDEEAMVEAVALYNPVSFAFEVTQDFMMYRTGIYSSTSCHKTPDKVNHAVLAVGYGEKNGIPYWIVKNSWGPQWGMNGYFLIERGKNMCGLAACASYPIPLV
The series can be described thus: Inhibition of Cathepsin H (unknown origin) at 10 uM.

Series [7] deals with Cathepsin C (Dipeptidyl peptidase 1) (Homo sapiens, UniProt P53634). The series can be described thus: Inhibition of Cathepsin C (unknown origin) at 10 uM.
Cathepsin C (Dipeptidyl peptidase 1), sequence (P53634 25-134 limits assumed): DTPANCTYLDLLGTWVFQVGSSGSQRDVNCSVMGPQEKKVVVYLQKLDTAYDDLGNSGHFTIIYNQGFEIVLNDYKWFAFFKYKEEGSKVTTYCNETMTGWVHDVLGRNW
Cathepsin C (Dipeptidyl peptidase 1), sequence (P53634 231-394 limits assumed): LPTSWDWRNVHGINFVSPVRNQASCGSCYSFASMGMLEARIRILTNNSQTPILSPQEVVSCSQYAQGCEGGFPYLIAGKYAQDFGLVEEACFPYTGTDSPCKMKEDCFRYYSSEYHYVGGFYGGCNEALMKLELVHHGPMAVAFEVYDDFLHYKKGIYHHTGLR
Cathepsin C (Dipeptidyl peptidase 1), sequence (P53634 395-463 limits assumed): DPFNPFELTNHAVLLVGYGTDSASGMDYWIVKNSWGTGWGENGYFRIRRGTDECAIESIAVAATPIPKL
Series [8] can be described thus: Selectivity ratio of Ki for human liver cathepsin B to Ki for human erythrocytes calpain-1.
For series [9], the target named is Cathepsin B (Homo sapiens, UniProt P07858). The series can be described thus: Inhibition of human liver cathepsin B using Z-Phe-Arg-AMC as substrate by kinetic fluorescence assay.
Series [10] has as its target T3, Calpain-1 catalytic subunit (Homo sapiens, UniProt P07384).
T3 sequence (P07384 whole entry): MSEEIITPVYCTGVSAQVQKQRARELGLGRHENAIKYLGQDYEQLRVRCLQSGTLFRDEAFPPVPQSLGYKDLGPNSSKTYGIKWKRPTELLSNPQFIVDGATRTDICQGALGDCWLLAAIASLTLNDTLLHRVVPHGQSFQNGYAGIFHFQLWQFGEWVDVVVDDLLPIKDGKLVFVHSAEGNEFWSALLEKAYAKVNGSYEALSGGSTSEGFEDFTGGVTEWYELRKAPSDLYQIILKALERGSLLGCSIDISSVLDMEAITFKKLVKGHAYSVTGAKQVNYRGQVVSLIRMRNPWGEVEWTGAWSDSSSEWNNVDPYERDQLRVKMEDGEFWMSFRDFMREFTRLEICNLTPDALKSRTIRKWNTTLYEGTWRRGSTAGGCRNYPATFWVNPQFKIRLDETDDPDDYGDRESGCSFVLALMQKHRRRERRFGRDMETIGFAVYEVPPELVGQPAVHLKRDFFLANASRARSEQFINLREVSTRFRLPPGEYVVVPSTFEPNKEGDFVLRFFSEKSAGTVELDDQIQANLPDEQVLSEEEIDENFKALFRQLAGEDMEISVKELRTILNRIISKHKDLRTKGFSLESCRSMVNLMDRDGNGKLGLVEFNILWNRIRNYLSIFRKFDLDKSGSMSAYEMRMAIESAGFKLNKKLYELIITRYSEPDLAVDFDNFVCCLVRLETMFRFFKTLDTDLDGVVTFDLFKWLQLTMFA
The series can be described thus: Inhibition of human erythrocytes calpain-1 using Suc-Leu-Tyr-AMC as substrate by kinetic fluorescence assay. To be noted: read-out: Ki.

For series [11], the species on record is Homo sapiens. The series can be described thus: Selectivity ratio of Ki for recombinant human procathepsin K expressed in Escherichia coli to Ki for human erythrocytes calpain-1. Put shortly: as §1
In series [12] the target is T4, Calpain-1 catalytic subunit (Homo sapiens) (UniProt P07384).
T4 sequence (whole entry): T3 sequence (P07384 whole entry)
The series can be described thus: Inhibition of human erythrocytes calpain-1 using Suc-Leu-Tyr-AMC as substrate in presence of up to 10 mM glutathione by kinetic fluorescence assay.

The target in series [13] is Cathepsin S (Homo sapiens, UniProt P25774). The series can be described thus: Inhibition of human cathepsin S expressed in Escherichia coli using Z-Val-Val-Arg-AMC as substrate by kinetic fluorescence assay.
Cathepsin S, sequence (P25774 whole entry): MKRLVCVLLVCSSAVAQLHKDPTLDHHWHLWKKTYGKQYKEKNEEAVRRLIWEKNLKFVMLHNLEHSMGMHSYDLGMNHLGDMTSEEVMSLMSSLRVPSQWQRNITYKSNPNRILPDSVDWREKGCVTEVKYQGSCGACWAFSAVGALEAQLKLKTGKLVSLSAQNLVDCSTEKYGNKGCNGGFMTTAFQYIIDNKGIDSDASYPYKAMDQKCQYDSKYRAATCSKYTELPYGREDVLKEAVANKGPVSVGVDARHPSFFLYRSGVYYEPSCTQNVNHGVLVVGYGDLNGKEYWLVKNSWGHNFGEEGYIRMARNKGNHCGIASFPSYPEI
The target of series [14] is T5, Calpain-1 catalytic subunit (Rattus norvegicus, UniProt P97571).
T5 sequence (P97571 whole entry): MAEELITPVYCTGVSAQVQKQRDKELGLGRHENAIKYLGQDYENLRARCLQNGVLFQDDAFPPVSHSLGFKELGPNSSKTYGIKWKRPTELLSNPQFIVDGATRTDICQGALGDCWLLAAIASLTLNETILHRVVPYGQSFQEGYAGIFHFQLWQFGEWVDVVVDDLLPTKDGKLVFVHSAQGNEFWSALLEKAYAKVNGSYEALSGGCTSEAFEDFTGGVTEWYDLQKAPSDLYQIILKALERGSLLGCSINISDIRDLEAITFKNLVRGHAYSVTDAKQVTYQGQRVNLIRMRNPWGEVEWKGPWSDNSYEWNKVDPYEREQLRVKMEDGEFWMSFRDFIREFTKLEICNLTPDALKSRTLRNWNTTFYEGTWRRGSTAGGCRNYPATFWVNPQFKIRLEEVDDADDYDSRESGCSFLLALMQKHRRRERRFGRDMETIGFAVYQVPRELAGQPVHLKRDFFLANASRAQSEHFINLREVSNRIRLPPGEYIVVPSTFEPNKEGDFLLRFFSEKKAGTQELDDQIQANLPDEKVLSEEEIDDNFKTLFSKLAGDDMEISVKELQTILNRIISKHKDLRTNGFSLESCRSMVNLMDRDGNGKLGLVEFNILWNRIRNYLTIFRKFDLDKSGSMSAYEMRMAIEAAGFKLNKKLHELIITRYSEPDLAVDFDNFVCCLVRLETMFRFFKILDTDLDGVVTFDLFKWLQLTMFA
The series can be described thus: (§2) Inhibition of calpain-1 in rat hippocampal slices assessed as prevention of NMDA-induced spectrin cleavage preincubated for 30 mins followed by NMDA addition measured after 5 hrs by Western blot analysis. Put shortly:
(§3)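 Organotypic rat hippocampal slice cultures kept 6–8 days in 2% serum medium; 30 min inhibitor pre-incubation, then 10 µM NMDA for 5 h at 34°C, 5% CO2. Slices lysed; 150/145 kDa spectrin breakdown products quantified by densitometric Western blot with anti-spectrin alpha chain antibody.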
Background: A western blot detects proteins with antibodies after separation by electrophoresis.

Series [15] concerns the target T6, Calpain-1 catalytic subunit (Rattus norvegicus) (UniProt P97571).
T6 sequence (whole entry): T5 sequence (P97571 whole entry)
The series is described as §2. Put shortly: as §3

Series [16] is described as follows: Solubility of the compound. The class given is physicochemical.
Series [17] can be described thus: Drug level in monkey blood treated with [3H]-labeled N-(4-Amino-3,4-dioxo-1-phenylbutan-2-yl)-2-(3-(4-fluorophenyl)-1H-pyrazol-1-yl)nicotinamide assesseed as cytosolic carbonyl reductase-mediated compound formation. The series is classed as ADME, Macaca mulatta. To be noted: rhesus monkey, cytosol.
The nature of series [18]: Drug level in monkey hepatocytes treated with [3H]-labeled N-(4-Amino-3,4-dioxo-1-phenylbutan-2-yl)-2-(3-(4-fluorophenyl)-1H-pyrazol-1-yl)nicotinamide assesseed as cytosolic carbonyl reductase-mediated compound formation. To be noted: rhesus monkey. The series is classed as ADME, cell-based, Macaca mulatta.
The target in series [19] is T7, Carbonyl reductase [NADPH] 1 (Homo sapiens, UniProt P16152).
T7 sequence (P16152 whole entry): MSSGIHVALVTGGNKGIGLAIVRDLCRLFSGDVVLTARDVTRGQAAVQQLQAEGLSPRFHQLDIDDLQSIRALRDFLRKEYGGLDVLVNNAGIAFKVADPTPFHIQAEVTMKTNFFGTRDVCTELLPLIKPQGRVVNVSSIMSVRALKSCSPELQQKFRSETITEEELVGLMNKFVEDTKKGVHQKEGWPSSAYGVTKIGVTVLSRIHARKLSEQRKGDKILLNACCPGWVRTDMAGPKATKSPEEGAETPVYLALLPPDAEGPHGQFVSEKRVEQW
The series can be described thus: Drug level in human blood treated with [3H]-labeled N-(4-Amino-3,4-dioxo-1-phenylbutan-2-yl)-2-(3-(4-fluorophenyl)-1H-pyrazol-1-yl)nicotinamide assesseed as cytosolic carbonyl reductase-mediated compound formation. The series is classed as ADME. To be noted: cytosol.

For series [20], the target named is T7, Carbonyl reductase [NADPH] 1. The series can be described thus: Drug level in human hepatocytes treated with [3H]-labeled N-(4-Amino-3,4-dioxo-1-phenylbutan-2-yl)-2-(3-(4-fluorophenyl)-1H-pyrazol-1-yl)nicotinamide assesseed as cytosolic carbonyl reductase-mediated compound formation. The series is classed as ADME, cell-based.

These results are taken from ChEMBL document CHEMBL4038338 (J Med Chem, 2017).

Activity calls are given as the source filed them. The calls are words filed in the database; no cut-off is given here.

The term Ki denotes a dissociation constant, usually derived from enzyme kinetics or from competition with a known ligand. As a reminder, the inhibition is the change of the read-out against control, counted positive when it falls. What is called IC50 is the point on the concentration scale where inhibition reaches its midpoint.

For the compound `CCN(CC)Cc1ccc(/C=C/c2ccccc2C(=O)NC(Cc2ccccc2)C(=O)C(N)=O)cc1` (configuration not stated), the Thiol reactivity entry in [1] is listed as “Metabolite not detected”. The Ki in series [2] came to 1.8 nM; in series [4], 137 nM; in series [9] it was 28 nM; in [10], 56 nM; in series [13], 3290 nM. Also, the Ratio Ki in series [3] was 59; in [5], 2.5; in series [8], below 1; in series [11], below 0.1. The same compound showed an inhibition in series [6] of 84%. In series [7], this compound showed an inhibition at 10 µM of 94%. For the same compound, the inhibition result in series [12] is “Active”.
As to `NC(=O)C(=O)C(Cc1ccccc1)NC(=O)c1cccnc1-n1cc2c(n1)-c1ccccc1OC2` (configuration not stated), the Thiol reactivity result in series [1] is “Metabolite not detected”. In addition, the Ratio Ki is above 500 in series [3], 278 in series [5], 29 in [8] and 47 in [11]. Moreover, the IC50 in series [14] is 2020 nM. Further, in series [15], the fIC50 was found to be 65 nM. The solubility entry in series [16] is reported as “Insoluble”. For the same compound, the Ki in [10] was found to be 8 nM. In addition, in series [12], the inhibition entry was “Active”.
`NC(=O)C(O)C(Cc1ccccc1)NC(=O)c1cccnc1-n1ccc(-c2ccc(F)cc2)n1` (configuration not stated): the Drug metabolism entry in series [17], in series [18], in [19] and in series [20] was “Metabolite_Detected” each time.
